Among the data in ChEMBL document CHEMBL1123778, “Synthesis and 5-lipoxygenase inhibitory activity of 5-hydroperoxy-6,8,11,14-eicosatetraenoic acid analogues” (J Med Chem, 1987) are IC50 and inhibition values, retold here.

In test [1] the target is T1, Polyunsaturated fatty acid 5-lipoxygenase (Rattus norvegicus, UniProt P12527).
T1 sequence (P12527 whole entry): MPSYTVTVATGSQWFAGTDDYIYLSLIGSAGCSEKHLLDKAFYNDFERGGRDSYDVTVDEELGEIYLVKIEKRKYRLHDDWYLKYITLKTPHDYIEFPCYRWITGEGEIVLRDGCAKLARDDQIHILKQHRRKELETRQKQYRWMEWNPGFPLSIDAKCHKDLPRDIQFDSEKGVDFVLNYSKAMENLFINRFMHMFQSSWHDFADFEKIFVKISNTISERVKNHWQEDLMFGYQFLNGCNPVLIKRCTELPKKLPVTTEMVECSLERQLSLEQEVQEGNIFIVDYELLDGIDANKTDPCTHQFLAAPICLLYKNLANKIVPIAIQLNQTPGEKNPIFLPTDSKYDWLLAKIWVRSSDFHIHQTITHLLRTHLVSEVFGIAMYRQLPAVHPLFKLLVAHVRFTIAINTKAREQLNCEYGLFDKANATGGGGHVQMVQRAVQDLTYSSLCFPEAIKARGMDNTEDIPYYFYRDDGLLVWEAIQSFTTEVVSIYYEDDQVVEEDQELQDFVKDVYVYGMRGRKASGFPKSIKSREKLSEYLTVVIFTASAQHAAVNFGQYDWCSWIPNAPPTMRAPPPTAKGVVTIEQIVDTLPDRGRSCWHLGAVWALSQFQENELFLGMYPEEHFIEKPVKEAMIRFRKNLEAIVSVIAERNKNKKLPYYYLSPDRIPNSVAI
The experiment in a line: In vitro inhibitory activity against 5-lipoxygenase from rat basophilic leukemia cells.

Test [2] concerns the target T2, Polyunsaturated fatty acid 5-lipoxygenase (Rattus norvegicus) (UniProt P12527).
T2 sequence (whole entry): T1 sequence (P12527 whole entry)
Nature of the test: In vitro inhibitory activity against 5-Lipoxygenase from rat basophilic leukemia cells at 30 uM concentration. In a few lines:
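20000g supernatant of homogenized RBL-1 cells (7.5×10^6 cell equivalents/mL) preincubated 20 min at 37 °C with inhibitor or vehicle (2% Me₂SO) in pH 6.8 BES/PIPES buffer with EDTA, NaCl, 0.7 mM CaCl₂. Reaction started with 66 μM [¹⁴C]arachidonic acid. [¹⁴C]-5-HETE counted by liquid scintillation, corrected for [³H]-5-HETE recovery. Inhibition = % reduction vs control.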

As a reminder, the IC50 is the midpoint of a concentration-inhibition curve. A high value points to weaker potency. As for `CCCCC/C=C\C/C=C\C/C=C\C=C\C(CS)CCCC(=O)O` (centres undefined), the IC50 in test [1] was determined as 11 µM.

`CCCCC/C=C\C/C=C\C/C=C\C=C\C(=O)CCCC(=O)O` [5-OXO-ETE] yielded an IC50 in test [1] of 18 µM.

For the molecule `CCCCC/C=C\C/C=C\C/C=C\C=C\C(S)CCCC(=O)O` (centres undefined), in test [1], the IC50 amounted to 7.6 µM.

`CCCCC/C=C\C/C=C\C/C=C\C=C\C(CO)CCCC(=O)O` (centres undefined) came in with an IC50 in test [1] of 29 µM.

Consider `CCCCC/C=C\C/C=C\C/C=C\C=C\C1CCCC(=O)O1` (centres undefined), for which it took 27 µM to reach half-maximal inhibition in test [1] (IC50).

`CCCCC/C=C\C/C=C\C/C=C\C=C\C(N)CCCC(=O)O` (centres undefined): 25 µM corresponded to half-maximal inhibition in test [1] (IC50).

`CCCCC/C=C\C/C=C\C/C=C\C=C\C(CCCC(=O)O)CC(=O)O` (centres undefined) came in with an IC50 in test [1] of 96 µM.

In the case of `CCCCC/C=C\C/C=C\C\C=C/C=C/C(CCCC(=O)O)=N/NC(N)=O`, the IC50 in test [1] was 7 µM.

Take `CCCCC/C=C\C/C=C\C/C=C\C=C\C(CCS)CCCC(=O)O` (centres undefined): in test [1], the half-maximal inhibitory concentration (IC50) was 25 µM.

The molecule `CCCCC/C=C\C/C=C\C/C=C\C=C\C(CCCC(=O)O)OC(C)=O` (centres undefined) had an IC50 in test [1] of 68 µM.

In the case of `CCCCC/C=C\C/C=C\C/C=C\C/C=C\CCCC(=O)NO`, in test [1], 2.2 µM corresponded to half-maximal inhibition (IC50).

In test [1], `CCCCC/C=C\C/C=C\C/C=C\C=C\C(CCCC(=O)O)C(=O)NO` (centres undefined) displayed an IC50 of 1.4 µM.

As for `CCCCC/C=C\C/C=C\C/C=C\C=C\C(CCCO)CCCC(=O)O` (centres undefined), the IC50 in test [1] stood at 97 µM.

With `CCCCC/C=C\C/C=C\C\C=C/C=C/C(CCCC(=O)O)=N/O`, the IC50 in test [1] came to 11 µM.

In test [1], `CCCCC/C=C\C/C=C\C/C=C\C=C\C(CCCC(=O)O)NO` (centres undefined) returned an IC50 of 21 µM.

Molecule `CCCCC/C=C\C/C=C\C/C=C\C=C\C1CC(=O)CC(CC(=O)O)C1` (centres undefined) had an IC50 in test [1] of 59 µM.

The molecule `CCCCC/C=C\C/C=C\C/C=C\C=C\C1CCCC(=O)N1` (centres undefined) yielded an IC50 in test [1] of 10 µM.

One may read the inhibition as the change of the read-out against control, counted positive when it falls. For the molecule `CCCCC/C=C\C/C=C\C/C=C\C=C\C1CCCC(=O)C1` (centres undefined), in test [2], the inhibition was determined as 27%.

As to `CCCCC/C=C\C/C=C\C/C=C\C=C\C(CCCC(=O)O)CC(=O)NO` (centres undefined), the midpoint of inhibition in test [1], the IC50, lay at 0.19 µM.

`CCCCC/C=C\C/C=C\C\C=C/C=C/C(CCCC(=O)O)=N/N=C(/N)S`: the IC50 in test [1] is 7.9 µM.

In test [1], `CCCCC/C=C\C/C=C\C/C=C\C=C\C(CCCS)CCCC(=O)O` (centres undefined) had an IC50 of 36 µM.

`CCCCC/C=C\C/C=C\C/C=C\C=C\C(CCCC(=O)O)CCC(=O)NO` (centres undefined): in test [1], the IC50 turned out to be 2.8 µM.

In test [1], `CCCCC/C=C\C/C=C\C/C=C\C=C\C(O)CCCC(=O)NO` (centres undefined) yielded an IC50 of 2.1 µM.

In test [1], `CCCCC/C=C\C/C=C\C/C=C\C=C\C(CCO)CCCC(=O)O` (centres undefined) came in with a 50% inhibitory concentration (IC50) of 22 µM.
